Experiment [1] can be described thus: Her2 expression decrease, cell viability multiplex – SKBR3 breast tumor cells, AlphaScreen, ATP viability, primary screen (AID 461;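 active = Her2 level under about 52% in both replicate screens, with viability over 70% of control, limit read from the data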;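 for Her2 level: lower value means less Her2 protein in the cells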;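 for viability: percent of carrier control wells set as 100% viability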). To be noted: SKBR3 Her2 protein level, 18-24 h, measured here: SKBR3 viability, ATP luminescence, at 10 µM.
For experiment [2], the target named is Receptor tyrosine-protein kinase erbB-2 (Homo sapiens) (UniProt P04626). Described as above. The following applies: 18-24 h, at 10 µM, stronger effect = lower value.
Sequence of Receptor tyrosine-protein kinase erbB-2 (Homo sapiens) (P04626 whole entry, looked up): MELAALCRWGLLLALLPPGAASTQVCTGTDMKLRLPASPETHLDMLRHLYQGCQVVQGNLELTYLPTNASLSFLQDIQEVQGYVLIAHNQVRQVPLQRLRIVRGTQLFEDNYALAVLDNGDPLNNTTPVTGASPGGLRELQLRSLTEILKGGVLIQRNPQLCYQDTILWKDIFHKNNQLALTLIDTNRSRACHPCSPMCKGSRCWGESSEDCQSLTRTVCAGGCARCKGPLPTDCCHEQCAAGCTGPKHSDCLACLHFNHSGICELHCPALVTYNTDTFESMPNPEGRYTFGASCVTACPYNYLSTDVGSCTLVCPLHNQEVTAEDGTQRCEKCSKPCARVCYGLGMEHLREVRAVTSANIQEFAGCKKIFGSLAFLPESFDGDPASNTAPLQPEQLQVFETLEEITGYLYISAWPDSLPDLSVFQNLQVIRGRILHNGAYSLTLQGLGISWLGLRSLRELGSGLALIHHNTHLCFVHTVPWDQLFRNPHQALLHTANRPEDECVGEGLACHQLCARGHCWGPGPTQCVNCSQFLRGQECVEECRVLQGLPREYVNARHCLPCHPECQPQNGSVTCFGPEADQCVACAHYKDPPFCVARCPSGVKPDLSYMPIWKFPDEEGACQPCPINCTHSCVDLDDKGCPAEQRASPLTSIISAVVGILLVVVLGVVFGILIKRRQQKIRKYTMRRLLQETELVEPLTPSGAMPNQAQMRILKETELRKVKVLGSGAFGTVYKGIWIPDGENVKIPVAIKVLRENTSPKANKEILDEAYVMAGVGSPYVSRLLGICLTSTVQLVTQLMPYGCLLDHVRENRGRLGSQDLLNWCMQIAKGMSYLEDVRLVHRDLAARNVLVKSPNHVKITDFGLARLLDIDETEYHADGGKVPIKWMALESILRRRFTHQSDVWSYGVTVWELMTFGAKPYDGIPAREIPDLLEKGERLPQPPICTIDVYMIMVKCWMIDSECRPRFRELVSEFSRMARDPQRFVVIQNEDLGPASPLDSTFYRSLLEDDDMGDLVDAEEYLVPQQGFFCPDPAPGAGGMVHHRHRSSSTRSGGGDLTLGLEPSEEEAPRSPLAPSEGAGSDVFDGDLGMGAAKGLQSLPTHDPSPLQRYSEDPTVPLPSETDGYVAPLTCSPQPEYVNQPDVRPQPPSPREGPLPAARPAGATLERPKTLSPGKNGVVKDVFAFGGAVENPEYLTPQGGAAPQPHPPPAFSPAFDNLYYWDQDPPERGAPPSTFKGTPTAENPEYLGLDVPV
The nature of experiment [3]: reduced viability of SK-BR-3 breast cancer cells – cell-based, 24 h, human, pilot screen (AID 572;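 active = viability at or below 10% of carrier control in both of two separate runs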;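 note: compound exposure lasted between 18 and 24 h rather than exactly 24 h; 100% = carrier-treated control wells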). The following applies: SK-BR-3 viability, CellTiter-Glo luminescence, at 10 µM, stronger effect = lower value. (In general: ATP-based viability assays read luminescence as a measure of living cells.)
A short description of experiment [4]: HUVEC growth inhibition – cell-based, human, primary screen (AID 575;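 active = viability at or below 30% in both replicate assays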;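 note: 100% = median of untreated cell wells with 0.1% DMSO on each plate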). To be noted: HUVEC proliferation, CellTiter-Glo luminescence, 72 h; at 10 µM; stronger effect = lower value. In a few lines: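 System – primary HUVEC, no more than 12 passages · Medium – Low-serum (2% FBS) EBM, supplemented · Times – 72 h exposure, 37 °C, 5% CO2, 30 min RT equilibration · Measured by – luminescent ATP assay · Read-out – % viability relative to median vehicle-well signal on each plate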

A short description of experiment [5]: H69AR cell proliferation blockers – human, duplicate replicates, primary screen (AID 580;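 active = viability at or under a set limit in both replicates, limit being median viability minus 3 SD, cut at about 48% in these data, passing the limit was not always enough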;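 note: 100% = mean luminescence of untreated wells and 0% = no signal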). To be noted: H69AR lung tumor cells viability, ATP luminescence, 72 h; at 10 µM; stronger effect = lower value.
Experiment [6] can be described thus: MRP1 drug-resistance reversers in H69AR cells – cell-based, doxorubicin co-treatment, pilot screen (AID 601;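 active = viability loss from added drug above about 55%, and viability with drug at most 40%, in both replicates, limit read from the data, passing the limit was not always enough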). The following applies: CellTiter-Glo, 72 h, at 10 µM; for differential viability (reversal): stronger effect = higher value.
A short description of experiment [7]: yeast transport mutant growth inhibition pilot in 384-well plates, post-Golgi transport modulator project (AID 636; in the data active = inhibition above about 31%). To be noted: absorbance 615 nm, about 18 h, stronger effect = higher value.
Experiment [8] can be described thus: growth suppression of yeast trafficking mutant, preliminary HTS, modulators of trafficking downstream of Golgi apparatus project, 1536-format plate, OD 615 nm (AID 637). The following applies: yeast transport mutant growth, absorbance 615 nm, 18 h; stronger effect = higher value.
Where [9] appears, read: H69AR cells + 2 uM doxorubicin, measured here: viability with 2 uM doxorubicin, stronger effect = lower value.
[10] abbreviates: H69AR cells, compound alone cytotoxicity.

Activity calls are given as the source filed them. Cut-off read from the data, not from the text of the source, unless noted: active = inhibition above about 30%; inactive = the rest.

Regarding `O=C(O)CCc1ccc(-c2cccs2)n1CCC(=O)O`, the viability in experiment [1] was 108%; in experiment [3] it was 108% (inactive); in experiment [4], 107% (inactive); in experiment [5] it was 85.8% (inactive); in experiment [6] (setting [9]), 84.6%; in experiment [6] (setting [10]), 85.8%. In addition, the Her2 level in experiment [2] is 86.5% (inactive). Further, in experiment [6] (H69AR cells + 2 uM doxorubicin), the differential viability (reversal) was 1.25% (inactive). The inhibition is -2.24% (inactive) in experiment [7] and -1.64% (inactive) in experiment [8].
`COC(=O)c1cc2ccsc2n1Cc1nc(-c2ccc(OC)cc2)oc1C`: the viability in experiment [1] is 85.5%; in experiment [3], 85.5% (inactive); in experiment [4] it was 67.5% (inactive); in experiment [5] it was 83.6% (inactive); in experiment [6] (setting [9]) it was 95.6%; in experiment [6] (setting [10]), 83.6%. Moreover, the Her2 level in experiment [2] is 82% (inactive). The differential viability (reversal) in experiment [6] (H69AR cells + 2 uM doxorubicin) is -12% (inactive). The figures for the inhibition in experiment [7] and in experiment [8] were 0.13% (inactive) and -4.67% (inactive), respectively.
Turning to `Cn1c(=O)c2nc(Cl)n(Cc3ccc(Cl)cc3Cl)c2n(C)c1=O`, the viability is 96% in experiment [1]; 96% (inactive) in experiment [3]; 105% (inactive) in experiment [4]; 88.3% (inactive) in experiment [5]; 75.9% in experiment [6] (setting [9]); 88.3% in experiment [6] (setting [10]). For the same compound, the Her2 level in experiment [2] is 75% (inactive). Moreover, the differential viability (reversal) in experiment [6] (H69AR cells + 2 uM doxorubicin) was 12.5% (inactive). In addition, the inhibition in experiment [7] is -3.2% (inactive); in experiment [8] it was 7.58% (inactive).
As to `CCCCc1c(O)nc(SCCN(C)C)n(-c2ccccc2)c1=O`, the viability was 93.5% in experiment [1]; 93.5% (inactive) in experiment [3]; 99.5% (inactive) in experiment [4]; 102% (inactive) in experiment [5]; 99% in experiment [6] (setting [9]); 102% in experiment [6] (setting [10]). The Her2 level in experiment [2] was 110% (inactive). For the same compound, the differential viability (reversal) in experiment [6] (H69AR cells + 2 uM doxorubicin) is 2.55% (inactive). The inhibition is -1.18% (inactive) in experiment [7] and 2.62% (inactive) in experiment [8].
`COCCN1C(=O)c2oc3c(C)cc(C)cc3c(=O)c2C1c1cccc(O)c1` (stereo not given): the viability in experiment [1] was 101%; in experiment [3] it was 101% (inactive); in experiment [4] it was 102% (inactive); in experiment [5] it was 88.1% (inactive); in experiment [6] (setting [9]), 90.9%; in experiment [6] (setting [10]), 88.1%. For the same compound, in experiment [2], the Her2 level was 89.5% (inactive). Further, the differential viability (reversal) in experiment [6] (H69AR cells + 2 uM doxorubicin) is -2.81% (inactive). Also, the inhibition in experiment [7] is -5.26% (inactive); in experiment [8] it was -3.23% (inactive).
In the case of `C[C@H](NC(=O)OC(C)(C)C)C(=O)NCC1CCC(C(=O)O)CC1` (stereo not given in full), the viability in experiment [1] was 101%; in experiment [3] it was 101% (inactive); in experiment [4] it was 103% (inactive); in experiment [5], 108% (inactive); in experiment [6] (setting [9]), 96.4%; in experiment [6] (setting [10]), 108%. In experiment [2], the Her2 level is 97% (inactive). In experiment [6] (H69AR cells + 2 uM doxorubicin), the differential viability (reversal) is 11.7% (inactive). Further, the inhibition in experiment [7] is -5.73% (inactive); in experiment [8], -1.29% (inactive).
`COCCN(C(=O)c1csnn1)C(C(=O)NC(C)(C)C)c1cccc(OC)c1` (stereo not given): the viability in experiment [1] is 89.5%; in experiment [3], 89.5% (inactive); in experiment [4], 120% (inactive); in experiment [5], 97.9% (inactive); in experiment [6] (setting [9]), 96.9%; in experiment [6] (setting [10]) it was 97.9%. Also, in experiment [2], the Her2 level was 91% (inactive). Further, the differential viability (reversal) in experiment [6] (H69AR cells + 2 uM doxorubicin) is 0.985% (inactive). In addition, the figures for the inhibition in experiment [7] and in experiment [8] were -4.4% (inactive) and 0% (inactive), respectively.
Consider `CCCn1c2c(c(O)c(C(=O)NC)c1=O)CCCC2`, for which the viability in experiment [1] was 124%; in experiment [3], 124% (inactive); in experiment [4], 92.7% (inactive); in experiment [5], 86% (inactive); in experiment [6] (setting [9]), 93.3%; in experiment [6] (setting [10]), 86%. Further, the Her2 level in experiment [2] was 95% (inactive). Besides, the differential viability (reversal) in experiment [6] (H69AR cells + 2 uM doxorubicin) was -7.29% (inactive). Further, the inhibition is -4.34% (inactive) in experiment [7] and 2.42% (inactive) in experiment [8].
Regarding `COc1ccc(-c2nc(C#N)c(N3CCN(c4ccccc4)CC3)o2)cc1`, the viability in experiment [1] is 94.5%; in experiment [3], 94.5% (inactive); in experiment [4], 94.7% (inactive); in experiment [5] it was 105% (inactive); in experiment [6] (setting [9]), 93.8%; in experiment [6] (setting [10]), 105%. Besides, the Her2 level in experiment [2] was 98.5% (inactive). For the same compound, the differential viability (reversal) in experiment [6] (H69AR cells + 2 uM doxorubicin) was 11.7% (inactive). Further, the inhibition was -2.05% (inactive) in experiment [7] and 3.33% (inactive) in experiment [8].
Turning to `Cn1c(Cl)nc2ccccc21`, the viability was 115% in experiment [1]; 115% (inactive) in experiment [3]; 90.7% (inactive) in experiment [4]; 94.8% (inactive) in experiment [5]; 100% in experiment [6] (setting [9]); 94.8% in experiment [6] (setting [10]). In addition, the Her2 level in experiment [2] is 96% (inactive). In experiment [6] (H69AR cells + 2 uM doxorubicin), the differential viability (reversal) was -5.28% (inactive). Also, the figures for the inhibition in experiment [7] and in experiment [8] were -0.53% (inactive) and 0.97% (inactive), respectively.
Turning to `COC(=O)c1[nH]c2cc(OC)ccc2c1NC(=O)CCN1CCCCC1`, the viability was 85% in experiment [1]; 85% (inactive) in experiment [3]; 116% (inactive) in experiment [4]; 98.2% (inactive) in experiment [5]; 95.8% in experiment [6] (setting [9]); 98.2% in experiment [6] (setting [10]). The Her2 level in experiment [2] was 114% (inactive). Besides, in experiment [6] (H69AR cells + 2 uM doxorubicin), the differential viability (reversal) was 2.35% (inactive). Moreover, the results for the inhibition in experiment [7] and in experiment [8] were -1.97% (inactive) and -4.43% (inactive), respectively.
On to `CCOc1ccccc1C1CC(=O)NC(SCC)=C1C#N` (stereo not given), for which the viability was 85.5% in experiment [1]; 85.5% (inactive) in experiment [3]; 109% (inactive) in experiment [4]; 97% (inactive) in experiment [5]; 89.6% in experiment [6] (setting [9]); 97% in experiment [6] (setting [10]). In addition, in experiment [2], the Her2 level is 89% (inactive). For the same compound, the differential viability (reversal) in experiment [6] (H69AR cells + 2 uM doxorubicin) was 7.42% (inactive). Also, the inhibition in experiment [7] was -6.08% (inactive); in experiment [8], -2.17% (inactive).
With `CCCCCCC1/C(=N/O)CCC1C(=O)OC` (stereo not given), the viability was 108% in experiment [1]; 108% (inactive) in experiment [3]; 109% (inactive) in experiment [4]; 83.2% (inactive) in experiment [5]; 84.2% in experiment [6] (setting [9]); 83.2% in experiment [6] (setting [10]). Also, the Her2 level in experiment [2] is 95.5% (inactive). For the same compound, the differential viability (reversal) in experiment [6] (H69AR cells + 2 uM doxorubicin) is -1.02% (inactive). Moreover, the inhibition in experiment [7] was -8.44% (inactive); in experiment [8], -5.71% (inactive).
Consider `c1cncc(-c2nnc3n2N=C(c2cccs2)CS3)c1`, for which the viability in experiment [1] is 90.5%; in experiment [3] it was 90.5% (inactive); in experiment [4] it was 78.2% (inactive); in experiment [5], 92.5% (inactive); in experiment [6] (setting [9]) it was 88.5%; in experiment [6] (setting [10]), 92.5%. Moreover, the Her2 level in experiment [2] is 73.5% (inactive). The differential viability (reversal) in experiment [6] (H69AR cells + 2 uM doxorubicin) was 4.06% (inactive). In addition, the inhibition in experiment [7] was -4.34% (inactive); in experiment [8], -0.83% (inactive).

By viability is commonly meant a read-out of living cells in per cent, often relative to untreated cells. In general, inhibition refers to the change of the read-out against control, counted positive when it falls.

(Values after PubChem BioAssay.)
